From ChEMBL document CHEMBL2086265, “Design of inhibitors of Helicobacter pylori glutamate racemase as selective antibacterial agents: incorporation of imidazoles onto a core pyrazolopyrimidinedione scaffold to improve bioavailabilty” (Bioorg Med Chem Lett, 2012)
In brackets after ≈: the same amount, converted by molar mass.

Columns and labels:
Helicobacter pylori [1] = assay: Antibacterial activity against wild type Helicobacter pylori 055; format: functional
Helicobacter pylori [2] = assay: Ratio of MIC for wild type Helicobacter pylori 055 to MIC for AcrAB-TolC efflux pump-dificient Helicobacter pylori
[3] = Intrinsic clearance in mouse liver microsomes at 2 uM assessed per mg of protein; format: ADME, Microsome; details: read-out: CLH
[4] = Inhibition of Escherichia coli MurI
[5] = Inhibition of Enterococcus faecalis MurI
Glutamate racemase = target: T1, Glutamate racemase (Helicobacter pylori J99, UniProt Q9ZLT0); assay: Inhibition of Helicobacter pylori J99 glutamate racemase
T1 sequence (Q9ZLT0 whole entry): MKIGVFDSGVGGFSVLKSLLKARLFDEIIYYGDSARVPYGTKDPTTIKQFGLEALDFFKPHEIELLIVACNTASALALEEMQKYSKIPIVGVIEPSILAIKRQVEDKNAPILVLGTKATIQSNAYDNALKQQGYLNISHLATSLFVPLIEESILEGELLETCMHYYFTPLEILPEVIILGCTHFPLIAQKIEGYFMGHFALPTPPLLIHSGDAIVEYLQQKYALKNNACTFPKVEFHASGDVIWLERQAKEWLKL
Procedure, shortened: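 The racemase was expressed from the murI gene of H. pylori J99 chromosomal DNA. IC50 was taken as the mean of duplicate determinations, using a method cited from earlier work.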

Helicobacter pylori [6] = assay: Antibacterial activity against AcrAB-TolC efflux pump-dificient Helicobacter pylori; format: functional
[7] = Intrinsic clearance in human liver microsomes at 2 uM assessed per mg of protein; format: ADME, Microsome; details: read-out: CLH
[8] = Inhibition of Staphylococcus aureus MurI
[9] = Dissociation constant, pKa of the compound; format: physicochemical
[10] = Oral bioavailability in mouse at 40 mg/kg; format: ADME, organism-based; details: in vivo
Helicobacter pylori [11] = assay: Antibacterial activity against Helicobacter pylori infected in mouse assessed as log reduction CFU at 40 mg/kg administered QID for 2 days relative to untreated control
[12] = Half life in mouse at 5 mg/kg, iv and 40 mg/kg, po; format: ADME, organism-based; details: in vivo
[13] = Clearance in mouse at 5 mg/kg, iv and 40 mg/kg, po; format: ADME, organism-based; details: in vivo
[14] = Plasma protein binding in mouse at 10 uM after 16 hrs by Dianorm method; format: ADME, cell-free; details: read-out: PPB (converted)
[15] = Volume of distribution at steady state in mouse at 5 mg/kg, iv and 40 mg/kg, po; format: ADME, organism-based; details: in vivo, read-out: Vdss
[16] = Plasma protein binding in mouse; format: ADME, cell-free; details: read-out: PPB (converted)
Procedure, shortened: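 Plasma protein binding in mouse plasma used a […] compound solution in a dialysis plasma well, incubated at 37 °C for 16 h. Free fraction came from the ratio of drug in buffer to drug in buffer plus plasma wells, both quantified by LC/MS.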

Helicobacter pylori [17] = assay: Antibacterial activity against Helicobacter pylori infected in mouse assessed as log reduction CFU at 10 mg/kg administered BID for 2 days relative to untreated control; format: functional

| SMILES | MIC (Helicobacter pylori [1]) [µg/mL] | microsomal CLint at 2 µM [3] [µL/min/mg] | IC50 [4] [µM] | IC50 [5] [µM] | IC50 (Glutamate racemase) [nM] | MIC (Helicobacter pylori [6]) [µg/mL] | microsomal CLint at 2 µM [7] [µL/min/mg] | IC50 [8] [µM] | pKa [9] | bioavailability [10] [%] | half-life [12] [min] | clearance [13] [mL/min/kg] | fraction unbound at 16 h, 10 µM [14] | Vd [15] [L/kg] | fraction unbound [16] | Ratio (Helicobacter pylori [2]) | FC (Helicobacter pylori [11]) | FC (Helicobacter pylori [17]) |
| --- | --- | --- | --- | --- | --- | --- | --- | --- | --- | --- | --- | --- | --- | --- | --- | --- | --- | --- |
| Cn1cc(C#N)cc1-c1c2c(=O)n(C)c(=O)n(CC3CC3)c2nn1Cc1ccnc2ccc(Cl)cc12 | 0.5 (≈ 1 µM) | 50 | > 400 | > 400 | 25 | 0.8 (≈ 1.6 µM) | 14 | > 400 | – | – | – | – | – | – | – | <=2 | – | – |
| CC(C)Cn1c(=O)n(C)c(=O)c2c(-c3ccncc3)n(Cc3cccc4ccccc34)nc21 | – | – | > 400 | > 400 | – | – | – | > 400 | – | – | – | – | – | – | – | – | – | – |
| Cn1cc(S(C)(=O)=O)cc1-c1c2c(=O)n(C)c(=O)n(CC3CC3)c2nn1Cc1ccnc2ccc(Cl)cc12 | 2 (≈ 3.62 µM) | – | > 400 | > 400 | 34 | – | – | > 400 | – | 13 | – | 15 | – | – | 0.03 | – | – | – |
| C#CC(C)n1c(=O)c2c(-c3cc(C#N)cn3C)n(Cc3ccnc4ccc(Cl)cc34)nc2n(CC2CC2)c1=O (configuration not stated) | 2 (≈ 3.72 µM) | > 100 | – | – | 160 | 8 (≈ 14.9 µM) | 91 | – | – | – | – | – | – | – | – | <=2 | – | – |
| COc1c(N2CCO[C@@H](CN(C)C)C2)c(F)cc2c(=O)c(C(=O)O)cn(C3CC3)c12 | – | – | – | – | – | – | – | – | – | – | – | – | – | – | – | – | – | 5 |
| C#CCn1c(=O)c2c(-c3nc(C#N)cn3C)n(Cc3ccnc4ccc(Cl)cc34)nc2n(CC2CC2)c1=O | 1 (≈ 1.9 µM) | 28 | – | – | 89 | 2 (≈ 3.81 µM) | < 14 | – | – | – | – | – | – | – | – | <=2 | – | – |

More lines, main results first:

| MIC (Helicobacter pylori [1]) [µg/mL] | microsomal CLint at 2 µM [3] [µL/min/mg] | IC50 [4] [µM] | IC50 [5] [µM] | IC50 (Glutamate racemase) [nM] | MIC (Helicobacter pylori [6]) [µg/mL] | microsomal CLint at 2 µM [7] [µL/min/mg] | IC50 [8] [µM] | pKa [9] | bioavailability [10] [%] | half-life [12] [min] | clearance [13] [mL/min/kg] | fraction unbound at 16 h, 10 µM [14] | Vd [15] [L/kg] | fraction unbound [16] | SMILES | Ratio (Helicobacter pylori [2]) | FC (Helicobacter pylori [11]) | FC (Helicobacter pylori [17]) |
| --- | --- | --- | --- | --- | --- | --- | --- | --- | --- | --- | --- | --- | --- | --- | --- | --- | --- | --- |
| 2 (≈ 4 µM) | 18 | – | – | 24 | 0.5 (≈ 1 µM) | < 14 | – | 7.2 | 100 | 126 | 20 | 0.96 | 3.6 | – | C#CCn1c(=O)c2c(-c3cncn3C)n(Cc3ccnc4ccc(Cl)cc34)nc2n(CC2CC2)c1=O | – | 1 | – |
| 2 (≈ 4.2 µM) | 21 | – | – | 41 | 0.25 (≈ 0.525 µM) | < 17 | – | – | 76 | 42 | 14 | > 0.969 | 1.2 | – | Cn1cncc1-c1c2c(=O)n(C)c(=O)n(CC3CC3)c2nn1Cc1ccnc2ccc(Cl)cc12 | – | – | – |
| 0.75 (≈ 1.46 µM) | 17 | – | – | 70 | 0.6 (≈ 1.17 µM) | 25 | – | – | – | – | – | – | – | – | CCn1c(=O)c2c(-c3cc(C#N)cn3C)n(Cc3ccnc4ccc(Cl)cc34)nc2n(CC2CC2)c1=O | <=2 | – | – |
| 2 (≈ 3.72 µM) | > 100 | – | – | 74 | 2 (≈ 3.72 µM) | 99 | – | – | – | – | – | – | – | – | CC#CCn1c(=O)c2c(-c3cc(C#N)cn3C)n(Cc3ccnc4ccc(Cl)cc34)nc2n(CC2CC2)c1=O | <=2 | – | – |
